The source made the active and inactive calls. No cut-off for these calls is given here.
How the values were obtained:
[1] = Stimulation of alkaline phosphatase activity in mouse calvarial osteoblasts after 48 hrs by spectrophotometric analysis
In short: (§1)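 Calvarial osteoblasts were exposed to compounds over 1 pM to 1 µM. ALP activity was read spectrophotometrically as optical density at 405 nm. Results were expressed as % ALP activity, with EC50 and Emax derived from the concentration series.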

Mus musculus [2] = species: Mus musculus; test: Stimulation of alkaline phosphatase activity in mouse calvarial osteoblasts at 1 pM to 1 uM after 48 hrs by spectrophotometric analysis; in short: as §1
Mus musculus [3] = species: Mus musculus; test: Stimulation of alkaline phosphatase activity in mouse calvarial osteoblasts at 1 pM to 1 uM after 48 hrs by spectrophotometric analysis relative to nifedipine
Mus musculus [4] = species: Mus musculus; test: Stimulation of alkaline phosphatase activity in mouse calvarial osteoblasts assessed as concentration required for maximum activity after 48 hrs by spectrophotometric analysis; in short: as §1
Calvarial osteoblast [5] = test: Induction of osteoblastogenesis in mouse calvarial osteoblasts assessed as increase in expression of BMP2 gene at 100 pM by qPCR analysis relative to control; assay type: functional, cell-based
Calvarial osteoblast [6] = test: Induction of mineralization in mouse calvarial osteoblasts assessed as increase of mineralized nodules formation measuring concentration required for maximum activity after 21 days by alizarin red-S staining based spectrophotometric analysis; assay type: functional
Calvarial osteoblast [7] = test: Induction of osteoblastogenesis in mouse calvarial osteoblasts assessed as increase in expression of BMP2 gene at 100 pM to 10 nM by qPCR analysis relative to control; assay type: functional
Calvarial osteoblast [8] = test: Induction of osteoblastogenesis in mouse calvarial osteoblasts assessed as increase in expression of COL1 gene at 100 pM by qPCR analysis relative to control; assay type: functional, cell-based
Calvarial osteoblast [9] = test: Induction of osteoblastogenesis in mouse calvarial osteoblasts assessed as increase in BMP2 expression at 100 pM to 10 nM by Western blotting analysis; assay type: functional, cell-based
Calvarial osteoblast [10] = test: Induction of proliferation of mouse calvarial osteoblasts at 1 pM to 1 uM after 48 hrs; assay type: functional, cell-based
Calvarial osteoblast [11] = test: Induction of osteoblastogenesis in mouse calvarial osteoblasts assessed as increase in expression of osteocalcin gene at 100 pM by qPCR analysis relative to control; assay type: functional, cell-based
Calvarial osteoblast [12] = test: Induction of osteoblastogenesis in mouse calvarial osteoblasts assessed as increase in COL1 expression at 100 pM to 10 nM by Western blotting analysis; assay type: functional, cell-based
Calvarial osteoblast [13] = test: Induction of osteoblastogenesis in mouse calvarial osteoblasts assessed as increase in expression of ALP gene at 100 pM by qPCR analysis relative to control; assay type: functional, cell-based
Calvarial osteoblast [14] = test: Induction of osteoblastogenesis in mouse calvarial osteoblasts assessed as increase in expression of osteocalcin gene at 100 pM to 10 nM by qPCR analysis relative to control; assay type: functional
Calvarial osteoblast [15] = test: Induction of osteoblastogenesis in mouse calvarial osteoblasts assessed as increase in expression of RUNX2 gene at 100 pM by qPCR analysis relative to control; assay type: functional, cell-based
[16] = Cytotoxicity against mouse calvarial osteoblasts assessed as cell viability at 1 pM to 1 uM after 48 hrs by MTT assay; assay type: cell-based; conditions: calvarial osteoblast
Calvarial osteoblast [17] = test: Induction of osteoblastogenesis in mouse calvarial osteoblasts assessed as increase in expression of COL1 gene at 100 pM to 10 nM by qPCR analysis relative to control; assay type: functional
Calvarial osteoblast [18] = test: Induction of osteoblastogenesis in mouse calvarial osteoblasts assessed as increase in expression of RUNX2 gene at 100 pM to 10 nM by qPCR analysis relative to control; assay type: functional
Calvarial osteoblast [19] = test: Induction of osteoblastogenesis in mouse calvarial osteoblasts assessed as increase in RUNX2 expression at 100 pM to 10 nM by Western blotting analysis; assay type: functional, cell-based
Calvarial osteoblast [20] = test: Induction of osteoblastogenesis in mouse calvarial osteoblasts assessed as increase in expression of ALP gene at 100 pM to 10 nM by qPCR analysis relative to control; assay type: functional

CCOC(=O)C1=C(C)NC(C)=C(C(=O)OCC)C1c1cc(C(C)CC)c2oc(=O)c(C(=O)OC)cc2c1 (centres undefined)
EC50 [1]: 1.14 µM
Activity (Mus musculus [2]): 5%
Activity (Mus musculus [3]): inactive
Concentration giving maximum ALP activity (Mus musculus [4]): 100 pM

CCOC(=O)c1cc2cc(C3C(C(=O)OC)=C(C)NC(C)=C3C(=O)OC)cc(C(C)(C)C)c2oc1=O
EC50 [1]: 1.04 µM
Activity (Mus musculus [2]): 7%
Activity (Mus musculus [3]): inactive
Concentration giving maximum ALP activity (Mus musculus [4]): 1 pM

COC(=O)C1=C(C)NC2=C(C(=O)CC(C)(C)C2)C1c1cc(C(C)(C)C)c2oc(=O)c(C(=O)OC)cc2c1 (racemic)
EC50 [1]: 1.53 µM
Activity (Mus musculus [2]): 10%
Activity (Mus musculus [3]): inactive
Concentration giving maximum ALP activity (Mus musculus [4]): 10000 pM

CCC(C)c1cc(C2C(C(=O)OC)=C(C)NC(C)=C2C(=O)OC)cc2cc(C(=O)OC)c(=O)oc12 (centres undefined)
Activity (Calvarial osteoblast [5]): Active
Concentration for maximum mineralization (Calvarial osteoblast [6]): 1 pM
EC50 [1]: 1.19 µM
fold change (FC) (Calvarial osteoblast [7]): 1.5
Activity (Calvarial osteoblast [8]): Active
Activity (Calvarial osteoblast [9]): Active
Activity (Mus musculus [2]): 30%
Activity (Calvarial osteoblast [10]): Active
Activity (Calvarial osteoblast [11]): Active
Activity (Calvarial osteoblast [12]): Active
Activity (Calvarial osteoblast [13]): Active
fold change (FC) (Calvarial osteoblast [14]): 1.5
Activity (Mus musculus [3]): 12%
Activity (Calvarial osteoblast [15]): Active
Activity [16]: Non-toxic
fold change (FC) (Calvarial osteoblast [17]): 1.5
Concentration giving maximum ALP activity (Mus musculus [4]): 1 pM
fold change (FC) (Calvarial osteoblast [18]): 1.5
Activity (Calvarial osteoblast [19]): Active
fold change (FC) (Calvarial osteoblast [20]): 1.5

CCOC(=O)c1cc2cc(C=O)cc(C(C)(C)C)c2oc1=O
Activity (Mus musculus [2]): inactive

COC(=O)C1=C(C)NC(C)=C(C(=O)OC)C1c1cc(C(C)(C)C)c2oc(=O)c(C(=O)OC)cc2c1
Activity (Mus musculus [2]): inactive

COC(=O)c1cc2cc(C=O)cc(C(C)(C)C)c2oc1=O
Activity (Mus musculus [2]): inactive

CCOC(=O)C1=C(C)NC2=C(C(=O)CCC2)C1c1cc(C(C)CC)c2oc(=O)c(C(=O)OCC)cc2c1 (racemic)
EC50 [1]: 1.01 µM
Activity (Mus musculus [2]): 35%
Activity (Mus musculus [3]): 14%
Concentration giving maximum ALP activity (Mus musculus [4]): 1 pM

CCOC(=O)C1=C(C)NC2=C(C(=O)CCC2)C1c1cc(C(C)(C)C)c2oc(=O)c(C(=O)OC)cc2c1 (racemic)
EC50 [1]: 1.26 µM
Activity (Mus musculus [2]): 4%
Activity (Mus musculus [3]): inactive
Concentration giving maximum ALP activity (Mus musculus [4]): 1 pM

CCOC(=O)C1=C(C)NC2=C(C(=O)CCC2)C1c1cc(C(C)(C)C)c2oc(=O)c(C(=O)OCC)cc2c1 (racemic)
EC50 [1]: 1.34 µM
Activity (Mus musculus [2]): 13%
Concentration giving maximum ALP activity (Mus musculus [4]): 1 pM

CCOC(=O)c1cc2cc(C3C(C(=O)OC)=C(C)NC4=C3C(=O)CC(C)(C)C4)cc(C(C)(C)C)c2oc1=O (racemic)
EC50 [1]: 1.09 µM
Activity (Mus musculus [2]): 5%
Concentration giving maximum ALP activity (Mus musculus [4]): 1 pM

CCOC(=O)C1=C(C)NC(C)=C(C(=O)OCC)C1c1cc(C(C)CC)c2oc(=O)c(C(=O)OCC)cc2c1 (centres undefined)
EC50 [1]: 1.23 µM
Activity (Mus musculus [2]): 4%
Activity (Mus musculus [3]): inactive
Concentration giving maximum ALP activity (Mus musculus [4]): 100 pM

CCOC(=O)C1=C(C)NC(C)=C(C(=O)OCC)C1c1cc(C(C)(C)C)c2oc(=O)c(C(=O)OC)cc2c1
Activity (Calvarial osteoblast [5]): Active
Concentration for maximum mineralization (Calvarial osteoblast [6]): 100 pM
EC50 [1]: 1.1 µM
fold change (FC) (Calvarial osteoblast [7]): 1.5
Activity (Calvarial osteoblast [8]): Active
Activity (Calvarial osteoblast [9]): Active
Activity (Mus musculus [2]): 70%
Activity (Calvarial osteoblast [10]): Active
Activity (Calvarial osteoblast [11]): Active
Activity (Calvarial osteoblast [12]): Active
Activity (Calvarial osteoblast [13]): Active
fold change (FC) (Calvarial osteoblast [14]): 1.5
Activity (Mus musculus [3]): 28%
Activity (Calvarial osteoblast [15]): Active
Activity [16]: Non-toxic
fold change (FC) (Calvarial osteoblast [17]): 1.5
Concentration giving maximum ALP activity (Mus musculus [4]): 100 pM
fold change (FC) (Calvarial osteoblast [18]): 1.5
Activity (Calvarial osteoblast [19]): Active
fold change (FC) (Calvarial osteoblast [20]): 1.5

CCOC(=O)c1cc2cc(C3C(C(=O)OC)=C(C)NC4=C3C(=O)CCC4)cc(C(C)CC)c2oc1=O (racemic)
EC50 [1]: 1.23 µM
Activity (Mus musculus [2]): 12%
Activity (Mus musculus [3]): inactive
Concentration giving maximum ALP activity (Mus musculus [4]): 100 pM

CCOC(=O)C1=C(C)NC2=C(C(=O)CC(C)(C)C2)C1c1cc(C(C)CC)c2oc(=O)c(C(=O)OCC)cc2c1 (racemic)
EC50 [1]: 1.28 µM
Activity (Mus musculus [2]): 3%
Activity (Mus musculus [3]): inactive
Concentration giving maximum ALP activity (Mus musculus [4]): 100 pM

CCOC(=O)C1=C(C)NC2=C(C(=O)CC(C)(C)C2)C1c1cc(C(C)(C)C)c2oc(=O)c(C(=O)OCC)cc2c1 (racemic)
EC50 [1]: 1.56 µM
Activity (Mus musculus [2]): 4%
Activity (Mus musculus [3]): inactive
Concentration giving maximum ALP activity (Mus musculus [4]): 10000 pM

CCOC(=O)c1cc2cc(C3C(C(=O)OC)=C(C)NC(C)=C3C(=O)OC)cc(C(C)CC)c2oc1=O (centres undefined)
EC50 [1]: 1.51 µM
Activity (Mus musculus [2]): 20%
Activity (Mus musculus [3]): inactive
Concentration giving maximum ALP activity (Mus musculus [4]): 10000 pM

CCOC(=O)c1cc2cc(C=O)cc(C(C)CC)c2oc1=O (centres undefined)
EC50 [1]: 1.49 µM
Activity (Mus musculus [2]): 6%
Activity (Mus musculus [3]): inactive
Concentration giving maximum ALP activity (Mus musculus [4]): 10000 pM

CCOC(=O)C1=C(C)NC2=C(C(=O)CC(C)(C)C2)C1c1cc(C(C)CC)c2oc(=O)c(C(=O)OC)cc2c1 (racemic)
Activity (Calvarial osteoblast [5]): Active
Concentration for maximum mineralization (Calvarial osteoblast [6]): 100 pM
EC50 [1]: 1.01 µM
fold change (FC) (Calvarial osteoblast [7]): 1.5
Activity (Calvarial osteoblast [8]): Active
Activity (Calvarial osteoblast [9]): Active
Activity (Mus musculus [2]): 43%
Activity (Calvarial osteoblast [10]): Active
Activity (Calvarial osteoblast [11]): Active
Activity (Calvarial osteoblast [12]): Active
Activity (Calvarial osteoblast [13]): Active
fold change (FC) (Calvarial osteoblast [14]): 1.5
Activity (Mus musculus [3]): 17%
Activity (Calvarial osteoblast [15]): Active
Activity [16]: Non-toxic
fold change (FC) (Calvarial osteoblast [17]): 1.5
Concentration giving maximum ALP activity (Mus musculus [4]): 1 pM
fold change (FC) (Calvarial osteoblast [18]): 1.5
Activity (Calvarial osteoblast [19]): Active
fold change (FC) (Calvarial osteoblast [20]): 1.5

CCC(C)c1cc(C2C(C(=O)OC)=C(C)NC3=C2C(=O)CCC3)cc2cc(C(=O)OC)c(=O)oc12 (racemic)
EC50 [1]: 1.56 µM
Activity (Mus musculus [2]): 4%
Activity (Mus musculus [3]): inactive
Concentration giving maximum ALP activity (Mus musculus [4]): 10000 pM

CCOC(=O)c1cc2cc(C3C(C(=O)OC)=C(C)NC4=C3C(=O)CCC4)cc(C(C)(C)C)c2oc1=O (racemic)
EC50 [1]: 1.31 µM
Activity (Mus musculus [2]): 10%
Activity (Mus musculus [3]): inactive
Concentration giving maximum ALP activity (Mus musculus [4]): 1 pM

COC(=O)C1=C(C)NC2=C(C(=O)CCC2)C1c1cc(C(C)(C)C)c2oc(=O)c(C(=O)OC)cc2c1 (racemic)
EC50 [1]: 1.34 µM
Activity (Mus musculus [2]): 14%
Activity (Mus musculus [3]): inactive
Concentration giving maximum ALP activity (Mus musculus [4]): 100 pM

CCC(C)c1cc(C=O)cc2cc(C(=O)OC)c(=O)oc12 (centres undefined)
Activity (Mus musculus [2]): inactive

CCOC(=O)c1cc2cc(C3C(C(=O)OC)=C(C)NC4=C3C(=O)CC(C)(C)C4)cc(C(C)CC)c2oc1=O (racemic)
EC50 [1]: 1.19 µM
Activity (Mus musculus [2]): 39%
Activity (Mus musculus [3]): 16%
Concentration giving maximum ALP activity (Mus musculus [4]): 1 pM

COC(=O)C1=C(C)NC(C)=C(C(=O)OC)C1c1ccccc1[N+](=O)[O-] [NIFEDIPINE]
Concentration for maximum mineralization (Calvarial osteoblast [6]): 10000 pM
EC50 [1]: 1.45 µM
Activity (Mus musculus [2]): 25%
Activity (Calvarial osteoblast [10]): Active
